“Also recorded” adds a separate entry of the source.

Data set [1] has as its target T1, hCD44(21–178) (Homo sapiens, UniProt P16070). In words: Isothermal Titration Calorimetry. Format: binding. The note with it: 23°C, pH 6.7, 5% DMSO.
Data set [2] concerns the target T1, hCD44(21–178). In words: NMR binding: 2D [1H,15N]-sofast-HMQC / 1D 1H-aliphatic spectra of 15N-hCD44. The note with it: for binding by 2D [1H,15N]-sofast-HMQC: 20 μM 15N-hCD44(21–178). The method in brief:
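Human CD44 HA-binding domain (Q21–V178) was expressed in E. coli BL21(DE3) gold pLysS in M9 with 15NH4Cl, refolded from urea-solubilised inclusion bodies, and purified as monomer by size exclusion. 2D [1H,15N]-sofast-HMQC (48 scans) and 1D 1H (128 scans) spectra were recorded at 300 K in 50 mM phosphate, 150 mM NaCl, 0.02% NaN3, pH 6.7. Spectra were compared with and without test peptide.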

The target of data set [3] is T1, hCD44(21–178). In words: ITC competition. Format: binding.
For data set [4], the target named is T1, hCD44(21–178). In words: Saturation Transfer Difference. Format: binding. The note with it: saturating for 2 seconds at −0.28 ppm. The method in brief:
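STD spectra used 128 scans, with 2 s saturation on-resonance at −0.28 ppm and off-resonance reference at −10 ppm. Samples contained hCD44(21–178) and test ligand, with HA8 as positive control. Conditions: 300 K in 50 mM phosphate, 150 mM NaCl, 0.02% NaN3, pH 6.7, on a 600 or 700 MHz spectrometer with cryoprobe.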

For data set [5], the target named is T1, hCD44(21–178). In words: NMR displacement / ternary binding experiments by 2D [1H,15N]-sofast-HMQC.
In a further data set the test system is DF1485 antibody. In words: 2D [1H,13C]-HSQC of 13C-A6 peptide with antibody. Format: binding, mouse. The note with it: 5 μM 13C-A6 peptide, 4 μM DF1485. In outline: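 Test peptide carries a 13C-labelled N-acetyl methyl. 2D [1H,13C]-HSQC spectra were recorded without and with the mouse anti-CD44 monoclonal antibody DF1485 ([…]), using 64 scans and 4096 × 128 complex points. Conditions: 300 K, 600 or 700 MHz with cryoprobe, 50 mM phosphate, 150 mM NaCl, 0.02% NaN3, pH 6.7. Read-out was broadening or chemical shift change of the methyl signal.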

Data set [6] in a line: Solubility under binding study conditions. Format: physicochemical. The note with it: under the binding study conditions.

T1 sequence (P16070 21-178): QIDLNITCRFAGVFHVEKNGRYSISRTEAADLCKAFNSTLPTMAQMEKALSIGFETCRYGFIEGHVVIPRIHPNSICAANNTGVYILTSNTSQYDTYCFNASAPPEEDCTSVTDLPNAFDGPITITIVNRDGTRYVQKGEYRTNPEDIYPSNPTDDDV

For `CC(=O)N[C@H]1[C@H](O[C@H]2[C@H](O)[C@@H](O)[C@H](O[C@H]3[C@H](O)[C@@H](CO)O[C@@H](O[C@H]4[C@H](O)[C@@H](O)[C@H](O[C@H]5[C@H](O)[C@@H](CO)O[C@@H](O[C@H]6[C@H](O)[C@@H](O)[C@H](O[C@H]7[C@H](O)[C@@H](CO)OC(O)[C@@H]7NC(C)=O)O[C@@H]6C(=O)O)[C@@H]5NC(C)=O)O[C@@H]4C(=O)O)[C@@H]3NC(C)=O)O[C@@H]2C(=O)O)O[C@H](CO)[C@@H](O)[C@@H]1O[C@@H]1O[C@H](C(=O)O)[C@@H](O)[C@H](O)[C@H]1O` (stereo partly drawn) [HA8, [GlcNAc-GlcUA]4], at hCD44(21–178) [1] (hCD44 73 μM titrated with 1.6 mM HA8), the “enthalpy of binding ΔH (ITC)” value is -2.9 kJ/mol. The “chemical shift perturbations in 2D [1H,15N]-sofast-HMQC” value on hCD44(21–178) [2] (20 μM hCD44(21–178), 220 μM HA8, 300 K, pH 6.7) is on record as “widespread perturbations”. Also, the “ΔH of HA8 binding in presence of compound 3 (ITC)” value at hCD44(21–178) [3] (750-fold molar excess (55 mM) compound 3) was -3.47 kJ/mol. Further, at hCD44(21–178) [3] (hCD44(21–178) incubated with 750-fold molar excess (55 mM) compound 3, titrated with 1.6 mM HA8, 23°C, pH 6.7, 5% DMSO), the “Kd of HA8 in presence of compound 3 (ITC)” value came out at 37.5 µM. The STD effect entry at hCD44(21–178) [4] is reported as “significant STD effect”.

Consider Ac-KPSSPPEE-NH2 [A6 Peptide], for which, on hCD44(21–178) [1] (hCD44 73 μM titrated with 1 mM A6 peptide), the “direct interaction by ITC” value is listed as “absence of direct interactions”. The “binding by 2D [1H,15N]-sofast-HMQC” value on hCD44(21–178) [2] (500 μM A6 peptide, pH 6.7, listed as A6) is “could not observe any significant binding”; on hCD44(21–178) [2] (500 μM A6 peptide, pH 6.7, listed as A6-peptide), “absence of appreciable binding”; on hCD44(21–178) [2] (500 μM A6 peptide, pH 6.7, listed as A6 peptide), “No appreciable binding”. At hCD44(21–178) [5] (10 μM 15N-hCD44(21–178), 10 μM DF1485, addition of 500 μM A6 peptide), the “displacement of DF1485 antibody from hCD44(21–178)” value is reported as “not displaced”. The “binding to hCD44 in complex with HA8” value at hCD44(21–178) [5] (A6, 15N-labeled hCD44(21–178)) was “did not observe significant binding”. The “interaction between 13C-A6 peptide and DF1485 antibody” value in the data set with DF1485 antibody is on record as “no appreciable binding”.

For the compound Ac-SRPQGPFL-NH2, at hCD44(21–178) [2] (400 μM peptide), the “binding by 2D [1H,15N]-sofast-HMQC” value is recorded as “no significant binding”.

In the case of H-RLVSYNGIIFFLK-NH2 [A5G27], the “binding by 2D [1H,15N]-sofast-HMQC” value at hCD44(21–178) [2] (200 μM A5G27) is recorded as “no evidence of binding”. Further, the solubility entry in data set [6] was “limited solubility; also recorded: fairly low solubility”.
